In ChEMBL document CHEMBL4270568, “Identification, structural modification, and dichotomous effects on human immunodeficiency virus type 1 (HIV-1) replication of ingenane esters from Euphorbia kansui” (Eur J Med Chem, 2018):
Active and inactive are the calls of the source. No cut-off for these calls is given here.

Assays:
MT4 = experiment: Cytotoxicity against human MT4 cells after 3 days by CytoTox-Glo assay; assay type: cell-based; conditions: mt4, 72 h
Summary of the method: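 MT4 cells cultured for 3 days with various compound concentrations. Cytotoxicity is read by CytoTox-Glo following the manufacturer's protocol. CC50 = concentration causing 50% reduction of cell viability.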

[1] = system: Human immunodeficiency virus 1; experiment: Antiviral activity against Human immunodeficiency virus 1 NL4-3 infected in human MT4 cells measured on day 3 post infection by Nano-Glo luciferase reporter gene assay; assay type: functional, organism-based; conditions: Human immunodeficiency virus 1, NL4-3, MT4, 72 h
Summary of the method: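 HIV-1 NL4-3 Nanoluc-sec reporter virus at 50 TCID50/well infects MT4 cells (1 × 10⁵ cells/mL) in the presence of graded compound concentrations. On day 3 post-infection, supernatant is assayed for secreted NanoLuc luciferase.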

[2] = Selectivity index, ratio of CC50 for human MT4 cells to EC50 for Human immunodeficiency virus 1 NL4-3 infected in human MT4 cells; assay type: toxicity, cell-based; conditions: read-out: Ratio CC50/EC50
Summary of the method: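 SI = CC50/EC50. CC50 is from a 3-day CytoTox-Glo assay on MT4 cells. EC50 is from MT4 cells infected with 50 TCID50/well NL4-3 Nanoluc-sec and given graded compound, with supernatant luciferase read on day 3 as 50% reduction.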

[3] = Cytotoxicity against human U937 cells after 3 days by CytoTox-Glo assay; assay type: cell-based, U-937
Summary of the method: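 U937 cytotoxicity is run by the same method as for MT4: 3-day culture with various compound concentrations, CytoTox-Glo read-out, and CC50 taken as 50% reduction of viability.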

[4] = system: Human immunodeficiency virus 1; experiment: Reactivation of latent HIV1 infected in human J-Lat A2 cells assessed as increase in GFP expression at 10 to 50 nM after 72 hrs by flow cytometric method; assay type: functional, organism-based
Summary of the method: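 J-Lat (A2) cells (1×10⁶ cells/well) incubated with various concentrations of latency reversing agents at 37 °C for 72 h. GFP-expressing cells are quantified by flow cytometry.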

[5] = system: Human immunodeficiency virus 1; experiment: Potency index, ratio AZT EC50 to test compound EC50 for Human immunodeficiency virus 1 NL4-3 infected in human MT4 cells; assay type: functional
[6] = system: Human immunodeficiency virus 1; experiment: Reactivation of latent HIV1 infected in human U1 cells assessed as increase in p24 production after 72 hrs by ELISA; assay type: functional, organism-based; conditions: Human immunodeficiency virus 1, U1, 72 h
Summary of the method: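 Latently infected U1 cells (2×10⁵ cells/mL) incubated with various compound concentrations at 37 °C for 72 h. Culture supernatant p24 is measured by ELISA. EC50 = concentration activating p24 production by 50%, fitted by non-linear regression.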

Structure (SMILES) | CC50 (MT4) [µM] | EC50 [1] [µM] | selectivity ratio [2] | CC50 at 72 h [3] [µM] | Activity [4] | Ratio EC50 [5] | EC50 [6] [µM]
CC1=C[C@@H]2C(=O)[C@]3(C=C(C)[C@H](O)[C@@]3(O)[C@@H]1OC(=O)c1ccc3ccccc3c1)[C@H](C)C[C@@H]1[C@H]2C1(C)C | > 8.2 | 0.0155 | > 179 |  |  |  | 
C/C=C/C(=O)O[C@@H]1C(C)=C[C@@H]2C(=O)[C@]3(C=C(C)[C@H](O)[C@@]13O)[C@H](C)C[C@@H]1[C@H]2C1(C)C | > 10 | 0.63 | > 16 |  |  |  | 
CCCCCCCC(=O)O[C@H]1C(C)=C[C@]23C(=O)[C@@H](C=C(C)[C@@H](O)[C@]12O)[C@H]1[C@@H](C[C@H]3C)C1(C)C | > 8.7 | 0.145 | > 59.9 |  |  |  | 
CC1=C[C@]23C(=O)[C@@H](C=C(CO)[C@@H](O)[C@]2(O)[C@H]1OC(=O)c1ccc2ccccc2c1)[C@H]1[C@@H](C[C@H]3C)C1(C)C | > 8 | 0.0013 | > 6150 | > 20 | Active | 10 | 0.0024
CC1=C[C@@H]2C(=O)[C@]3(C=C(C)[C@H](O)[C@@]3(O)[C@@H]1OC(=O)c1ccccc1)[C@H](C)C[C@@H]1[C@H]2C1(C)C | > 9.2 | 0.0426 | > 216 |  |  |  | 
CC1=C[C@@H]2C(=O)[C@]3(C=C(C)[C@H](OC(=O)c4ccccc4)[C@@]3(O)[C@@H]1O)[C@H](C)C[C@@H]1[C@H]2C1(C)C | > 9.2 | 0.0305 | > 302 |  |  |  | 
CC1=C[C@]23C(=O)[C@@H](C=C(CO)[C@@H](O)[C@]2(O)[C@H]1O)[C@H]1[C@@H](C[C@H]3C)C1(C)C [INGENOL] | > 11.5 | > 11.5 | > 10 |  |  |  | 
COc1ccc(C(=O)O[C@@H]2C(C)=C[C@@H]3C(=O)[C@]4(C=C(C)[C@H](O)[C@@]24O)[C@H](C)C[C@@H]2[C@H]3C2(C)C)cc1 | > 8.6 | 0.433 | > 20 |  |  |  | 
C/C=C(/C)C(=O)O[C@H]1C(C)=C[C@]23C(=O)[C@@H](C=C(CO)[C@@H](O)[C@]12O)[C@H]1[C@@H](C[C@H]3C)C1(C)C [INGENOL MEBUTATE] | > 9.3 | 0.0045 | > 2070 |  | Active |  | 0.0042
C/C=C(\C)C(=O)O[C@H]1C(C)=C[C@]23C(=O)[C@@H](C=C(C)[C@@H](O)[C@]12O)[C@H]1[C@@H](C[C@H]3C)C1(C)C |  | 0.209 | > 46 |  |  |  | 
CC(=O)OCC1=C[C@@H]2C(=O)[C@]3(C=C(C)[C@H](O)[C@@]3(O)[C@@H]1O)[C@H](C)C[C@@H]1[C@H]2C1(C)C | > 10.3 | 1.08 | > 10 |  |  |  | 
CC(=O)O[C@H]1C(C)=C[C@]23C(=O)[C@@H](C=C(C)[C@@H](OC(=O)c4ccccc4)[C@]12O)[C@H]1[C@@H](C[C@H]3C)C1(C)C | > 8.4 | 0.367 | > 23 |  |  |  | 
CC1=C[C@@H]2C(=O)[C@]3(C=C(C)[C@H](OC(=O)c4ccc5ccccc5c4)[C@@]3(O)[C@@H]1O)[C@H](C)C[C@@H]1[C@H]2C1(C)C | > 8.2 | 0.0151 | > 543 |  |  |  | 
CCCCCCCCCCCC(=O)O[C@@]12C[C@@H](C)[C@]34C=C(C)[C@H](OC(=O)C(C)C(C)C)[C@@]3(O)[C@H](O)C(CO)=C[C@H](C4=O)[C@@H]1C2(C)C (some centres undefined) | > 6.2 | 0.0008 | > 7500 |  |  |  | 
C/C=C(/C)C(=O)O[C@H]1C(C)=C[C@]23C(=O)[C@@H](C=C(C)[C@@H](O)[C@]12O)[C@H]1[C@@H](C[C@H]3C)C1(C)C | > 9.7 | 0.426 | > 22.8 |  |  |  | 
Cc1cn([C@H]2C[C@H](N=[N+]=[N-])[C@@H](CO)O2)c(=O)[nH]c1=O [ZIDOVUDINE] | > 0.4 |  |  |  |  |  | 
CCCCCCCCCCCC(=O)O[C@@]12C[C@@H](C)[C@]34C=C(C)[C@H](O)[C@@]3(O)[C@H](O)C(CO)=C[C@H](C4=O)[C@@H]1C2(C)C | > 9.2 | 0.0337 | > 273 |  |  |  | 
C/C=C/C(=O)O[C@H]1C(C)=C[C@]23C(=O)[C@@H](C=C(C)[C@@H](O)[C@]12O)[C@H]1[C@@H](C[C@H]3C)C1(C)C | > 10 | 0.6 | > 17 |  |  |  | 
CC1=C[C@@H]2C(=O)[C@]3(C=C(C)[C@H](O)[C@@]3(O)[C@@H]1O)[C@H](C)C[C@@H]1[C@H]2C1(C)C | > 12 | > 12 | > 10 |  |  |  | 
COc1ccc(C(=O)O[C@H]2C(C)=C[C@]34C(=O)[C@@H](C=C(C)[C@@H](O)[C@]23O)[C@H]2[C@@H](C[C@H]4C)C2(C)C)cc1 | > 8.6 | 0.134 | > 64 |  |  |  | 
CC1=C[C@@H]2C(=O)[C@]3(C=C(C)[C@H](OC(=O)/C=C/c4ccccc4)[C@@]3(O)[C@@H]1O)[C@H](C)C[C@@H]1[C@H]2C1(C)C | > 8.7 | 0.188 | > 45 |  |  |  | 
CC1=C[C@@H]2C(=O)[C@]3(C=C(C)[C@H](O)[C@@]3(O)[C@@H]1OC(=O)/C=C/c1ccccc1)[C@H](C)C[C@@H]1[C@H]2C1(C)C | > 8.7 | 0.396 | > 22 |  |  |  | 
